Data taken from BindingDB's records for doi:10.1016/j.bmcl.2012.10.080 (University of California, 2012).

Target: T1, Phospholipase A2, membrane associated (Homo sapiens, UniProt P14555)
T1 sequence (P14555 whole entry): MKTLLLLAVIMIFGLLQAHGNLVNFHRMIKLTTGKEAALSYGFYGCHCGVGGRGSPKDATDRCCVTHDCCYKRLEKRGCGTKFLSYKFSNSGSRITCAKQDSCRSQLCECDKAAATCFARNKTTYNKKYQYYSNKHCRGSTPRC
Assay: Inhibition of sPLA2-IIA (unknown origin)-integrin alphaVbeta3 interaction in human K562 cells pretreated for 30 mins to immobilized sPLA2 before adding cells by phosphatase assay
Procedure, shortened: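 Wells coated with sPLA2-IIA and blocked with BSA were preincubated with compound (10 to 500 μM) for 30 min. Integrin αvβ3-transfected K562 erythroleukemia cells were then added for 1 h at 37 °C, and bound cells were quantified by phosphatase assay. IC50 and maximum inhibition were derived from dose-response experiments.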

IC50: 241 µM
SMILES: Cc1nc(NC(=O)c2ccccc2)sc1-c1cc(C(=O)NCC(=O)O)[nH]n1
